“Also recorded” adds a separate entry of the source.
Tests used:
[1] = target: T1, EphB1 T697G (Homo sapiens, UniProt P54762, T697G); assay: EphB1 autophosphorylation in transfected HEK293 cells; type: cell-based
T1 sequence (P54762 18-984 T697G): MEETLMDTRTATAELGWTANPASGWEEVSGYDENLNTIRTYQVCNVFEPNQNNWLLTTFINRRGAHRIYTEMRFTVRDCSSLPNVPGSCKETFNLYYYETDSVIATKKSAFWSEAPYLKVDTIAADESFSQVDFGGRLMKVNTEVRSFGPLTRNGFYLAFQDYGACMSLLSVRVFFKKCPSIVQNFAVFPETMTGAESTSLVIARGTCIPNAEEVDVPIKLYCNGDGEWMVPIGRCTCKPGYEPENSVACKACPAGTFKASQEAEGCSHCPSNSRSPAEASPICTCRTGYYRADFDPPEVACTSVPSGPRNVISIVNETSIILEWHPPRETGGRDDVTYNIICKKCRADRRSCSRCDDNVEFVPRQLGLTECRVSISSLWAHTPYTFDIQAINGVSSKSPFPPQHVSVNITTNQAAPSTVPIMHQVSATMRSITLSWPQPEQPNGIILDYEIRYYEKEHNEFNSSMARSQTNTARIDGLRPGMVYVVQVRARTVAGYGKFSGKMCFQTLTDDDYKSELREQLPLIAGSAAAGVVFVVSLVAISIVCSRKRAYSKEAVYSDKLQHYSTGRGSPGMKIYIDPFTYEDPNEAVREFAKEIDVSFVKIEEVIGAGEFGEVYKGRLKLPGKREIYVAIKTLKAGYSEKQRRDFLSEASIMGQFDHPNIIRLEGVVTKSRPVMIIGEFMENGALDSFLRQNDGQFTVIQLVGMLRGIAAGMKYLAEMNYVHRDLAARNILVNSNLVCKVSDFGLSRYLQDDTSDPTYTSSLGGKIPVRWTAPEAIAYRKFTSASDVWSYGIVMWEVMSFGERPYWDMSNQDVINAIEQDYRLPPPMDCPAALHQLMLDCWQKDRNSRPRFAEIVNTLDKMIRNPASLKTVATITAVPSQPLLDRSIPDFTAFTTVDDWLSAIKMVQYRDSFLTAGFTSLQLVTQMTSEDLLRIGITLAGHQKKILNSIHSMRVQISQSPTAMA
Method in brief: (§1)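 HEK293 cells transfected with Eph kinase variants were exposed to a range of test compound concentrations. Lysate protein was quantified by BCA and normalized before Western blotting. Blots were probed for phospho-EphB, total EphB1 or EphB3, and β-actin, giving autophosphorylation relative to total receptor.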

[2] = test system: EphB3 WT; assay: EphB3 autophosphorylation in HEK293 cells co-expressing EphB3 WT; type: cell-based, human; settings: 100 nM; HEK293 co-expressing EphB3 WT and EphB1 T697G; ephrin-B2 stimulation
Method in brief: as §1

Q: How did the “inhibition of the three EphB1 alleles in cells” value ([1]; 100 nM, HEK293, tested on WT, G703C, T697G) turn out when `Cc1cccc(Cc2nn(C(C)(C)C)c3ncnc(N)c23)c1` [3MB-PP1] was run?
A: only inhibited the analog-sensitive allele; also recorded: only inhibited EphB1^T697G

Q: What about the “autophosphorylation of EphB1 T697G” value ([1]; 100 nM, HEK293 co-expressing EphB3 WT and EphB1 T697G, ephrin-B2 stimulation) of the same molecule?
A: abolished

Q: What about the “selectivity factor between the two EphB1 mutants (T697G over G703C)” value ([1]; in cells) of the same molecule?
A: ~ 500

Q: And the “autophosphorylation of EphB3 WT” value [2]?
A: little effect

From article PMC7485388 (ACS chemical biology, 2017)
